ChEMBL document CHEMBL2176986, “Selective and potent urea inhibitors of cryptosporidium parvum inosine 5'-monophosphate dehydrogenase” (J Med Chem, 2012)

How the values were obtained:
[1] = target: Inosine-5'-monophosphate dehydrogenase 2 (Homo sapiens, UniProt P12268); experiment: Inhibition of human IMPDH 2
[2] = target: T1, Inosine-5'-monophosphate dehydrogenase (Cryptosporidium parvum, UniProt Q8T6T2); experiment: Inhibition of Cryptosporidium parvum recombinant IMPDH expressed in Escherichia coli assessed as production of NADH incubated for 5 mins by fluorescence based assay
T1 sequence (Q8T6T2 whole entry): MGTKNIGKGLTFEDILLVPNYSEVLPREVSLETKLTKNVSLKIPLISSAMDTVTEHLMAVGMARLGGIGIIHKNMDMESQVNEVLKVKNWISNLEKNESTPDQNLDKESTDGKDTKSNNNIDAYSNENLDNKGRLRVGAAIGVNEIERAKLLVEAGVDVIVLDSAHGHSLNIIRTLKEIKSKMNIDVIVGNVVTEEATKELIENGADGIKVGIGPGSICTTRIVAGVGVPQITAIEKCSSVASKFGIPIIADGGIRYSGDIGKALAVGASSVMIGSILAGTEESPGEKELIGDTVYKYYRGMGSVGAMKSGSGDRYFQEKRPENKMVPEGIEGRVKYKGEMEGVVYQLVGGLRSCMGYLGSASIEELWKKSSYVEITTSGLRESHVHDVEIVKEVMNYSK
Procedure, shortened: (§1)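 Recombinant CpIMPDH purified from E. coli, 10 nM, preincubated with inhibitor 5 min at room temperature before substrates added. NADH formation followed by fluorescence. Line 3 also includes 0.05% fatty-acid-free BSA.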

[3] = target: T1, Inosine-5'-monophosphate dehydrogenase; experiment: Inhibition of Cryptosporidium parvum recombinant IMPDH expressed in Escherichia coli assessed as production of NADH in presence of 0.05% fatty acid free BSA incubated for 5 mins by fluorescence based assay; procedure, shortened: as §1
Liver = experiment: Half life in mouse liver microsomes; assay type: ADME, Microsome
Toxoplasma gondii [4] = experiment: Antiparasitic activity against Toxoplasma gondii expressing Cryptosporidium parvum IMPDH and co-expressing yellow fluorescent protein infected to human TERT immobilized human foreskin fibroblasts assessed as parasite growth inhibition for 6 to 7 days by fluorescence based assay; assay type: functional, organism-based
Procedure, shortened: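 Parasite lines carrying yellow fluorescent protein were grown on hTERT-immortalized human foreskin fibroblasts. One line depends on C. parvum IMPDH (Toxo/CpIMPDH). The other is wild-type strain RH, which has its own eukaryotic IMPDH. Fluorescence (Ex 485, Em 530) was read daily for 6-7 days. Growth inhibition was taken on a day within exponential growth.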

Toxoplasma gondii [5] = experiment: Selectivity ratio of EC50 of wild type Toxoplasma gondii to EC50 of Toxoplasma gondii expressing Cryptosporidium parvum IMPDH
Procedure, shortened: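 Selectivity is the EC50 against wild-type RH T. gondii divided by the EC50 against the CpIMPDH-dependent strain. Both were measured by daily YFP fluorescence of parasites on hTERT human foreskin fibroblasts over 6-7 days, with inhibition taken in exponential growth.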

Plasma = experiment: Half life in mouse plasma; assay type: ADME, cell-free
Toxoplasma gondii [6] = experiment: Toxicity against wild type Toxoplasma gondii expressing yellow fluorescent protein infected in human TERT immobilized human foreskin fibroblasts assessed as parasite growth inhibition for 6 to 7 days by fluorescence based assay; assay type: organism-based
Procedure, shortened: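 Parasite lines carrying yellow fluorescent protein were grown on hTERT-immortalized human foreskin fibroblasts. One line depends on C. parvum IMPDH (Toxo/CpIMPDH). The other is wild-type strain RH, which has its own eukaryotic IMPDH. Growth inhibition was taken on a day within exponential growth.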

Row | Compound | IC50 [1] [nM] | IC50 [2] [nM] | IC50 [3] [nM] | t1/2 (Liver) [h] | EC50 (Toxoplasma gondii [4]) [nM] | Ratio EC50 (Toxoplasma gondii [5]) | t1/2 (Plasma) [h] | EC50 (Toxoplasma gondii [6]) [nM]
1 | C=C(C)c1cccc(C(C)(C)NC(=O)Nc2ccc3[nH]c(=O)[nH]c3c2)c1 | > 5000 | 340 | – | – | – | – | – | –
2 | C=C(C)c1cccc(C(C)(C)NC(=O)Nc2ccc(OC)cc2)c1 | ≥ 5000 | 9 | 21 | – | – | – | – | –
3 | C/C(=N\O)c1cccc(C(C)(C)NC(=O)Nc2ccc(Cl)c([N+](=O)[O-])c2)c1 | – | 0.66 | 2 | 0.183 | 6 | – | – | –
4 | C/C(=N\O)c1cccc(C(C)(C)NC(=O)Nc2ccc(Cl)c(C(N)=O)c2)c1 | – | – | 6 | 3.17 | 1900 | >12 | > 2 | > 25000
5 | C/C(=N\O)c1cccc(C(C)(C)NC(=O)Nc2ccc3ccccc3c2)c1 | – | 1 | 2.3 | – | 80 | 63 | – | 5000
6 | C/C(=N\O)c1cccc(C(C)(C)NC(=O)Nc2ccc3cccnc3c2)c1 | – | 0.9 | 1.2 | 0.75 | 58 | 230 | > 2 | 14000
7 | CO/N=C(\C)c1cccc(C(C)(C)NC(=O)Nc2ccc(Cl)c(C(F)(F)F)c2)c1 | – | 5 | 18 | 0.55 | 16 | 86 | – | 1400
8 | CO/N=C(\C)c1cccc(C(C)(C)NC(=O)Nc2ccc(Cl)c(C(N)=O)c2)c1 | – | 5 | 5 | – | 200 | >120 | – | > 25000
9 | CO/N=C(\C)c1cccc(C(C)(C)NC(=O)Nc2ccc3ccccc3c2)c1 | – | 1.6 | 13 | – | 13 | – | – | –
10 | C/C(=N\OCCN)c1cccc(C(C)(C)NC(=O)Nc2ccc(Cl)c([N+](=O)[O-])c2)c1 | – | 20 | 24 | 2.02 | 510 | 20 | – | 10100
11 | C=C(C)c1cccc(C(C)(C)NC(=O)Nc2cccc3ccccc23)c1 | ≥ 5000 | > 5000 | – | – | – | – | – | –
12 | C=C(C)c1cccc(C(C)(C)NC(=O)Nc2ccc3ncccc3c2)c1 | ≥ 5000 | 1.8 | 4 | – | 20 | – | – | 7600
13 | C=C(C)c1cccc(C(C)(C)NC(=O)Nc2ccc3cccnc3c2)c1 | ≥ 5000 | 0.8 | 6 | 0.0983 | < 200 | >15 | > 2 | 3000
14 | C=C(C)c1cccc(C(C)(C)NC(=O)Nc2cnc3ccccc3c2)c1 | ≥ 5000 | 70 | 308 | – | 1100 | 2.3 | – | 2000
15 | C=C(C)c1cccc(C(C)(C)NC(=O)Nc2ccc3ccccc3n2)c1 | ≥ 5000 | 250 | 1100 | – | 3400 | 0.9 | – | 3000
16 | CC(C)(NC(=O)Nc1ccc2[nH]c(=O)[nH]c2c1)c1ccccc1 | – | > 5000 | – | – | – | – | – | –
17 | CC(C)c1cccc(C(C)(C)NC(=O)Nc2ccc3ccccc3c2)c1 | – | > 5000 | – | – | – | – | – | –
18 | CC(O)c1cccc(C(C)(C)NC(=O)Nc2ccc(Cl)cc2)c1 (stereo not given) | – | 80 | 120 | – | 900 | – | – | 19000
19 | CC(C)(NC(=O)Nc1ccc(Cl)c(C(N)=O)c1)c1cccc(-c2ccccc2)c1 | – | 4 | 14 | – | 210 | – | – | 6000
20 | CC(C)(NC(=O)Nc1ccc(Cl)cc1)c1ccc(-c2ccccc2)cc1 | – | > 5000 | – | – | – | – | – | –
21 | CC(=O)c1cccc(C(C)(C)NC(=O)Nc2ccc(Cl)cc2)c1 | – | 39 | 64 | – | – | – | – | –
22 | CC(=O)c1cccc(C(C)(C)NC(=O)Nc2ccc(Cl)c(C(F)(F)F)c2)c1 | – | 9 | 20 | – | 200 | 16 | – | 3200
23 | CC(=O)c1cccc(C(C)(C)NC(=O)Nc2ccc(Cl)c(C(N)=O)c2)c1 | – | 54 | 52 | > 11.7 | 380 | >66 | > 2 | > 25000

Row | Compound | IC50 [1] [nM] | IC50 [2] [nM] | IC50 [3] [nM] | t1/2 (Liver) [h] | EC50 (Toxoplasma gondii [4]) [nM] | Ratio EC50 (Toxoplasma gondii [5]) | t1/2 (Plasma) [h] | EC50 (Toxoplasma gondii [6]) [nM]
24 | CC(=O)c1cccc(C(C)NC(=O)Nc2ccc(Cl)cc2)c1 (stereo not given) | – | 70 | 110 | – | 2300 | – | – | 8000
25 | CC(=O)c1cccc(CNC(=O)Nc2ccc(Cl)cc2)c1 | – | 5000 | – | – | 11000 | 0.6 | – | 7000
26 | NC(=O)c1cc(NC(=O)NC2(c3cccc(-c4ccccc4)c3)CC2)ccc1Cl | – | 40 | 90 | – | 600 | 15 | – | 9000
27 | C=C(C)c1cccc(C(C)(C)NC(=O)N(C)c2ccc(Cl)cc2)c1 | – | 900 | 5000 | – | – | – | – | –
28 | CC(=O)c1cccc(C(C)(C)NC(=O)Oc2ccc(Cl)cc2)c1 | – | > 5000 | – | – | – | – | – | –
29 | CC(=O)c1cccc(C(C)(C)NC(=O)Cc2ccc(Cl)cc2)c1 | – | > 5000 | – | – | – | – | – | –
30 | CC(=O)c1cccc(C(C)(C)OC(=O)Nc2ccc(Cl)cc2)c1 | – | 90 | 120 | – | – | – | – | –
31 | C/C(=N\O)c1cccc(C(C)(C)NC(=O)Nc2ccc(Cl)c(C(F)(F)F)c2)c1 | – | 1 | 4 | 1.47 | 10 | – | – | –
32 | C=C(C)c1cccc(C(C)(C)NC(=O)Nc2ccccc2)c1 | ≥ 5000 | 250 | 410 | – | 770 | 8 | – | 6000
33 | C=C(C)c1cccc(C(C)(C)NC(=O)Nc2ccc(Cl)cc2)c1 | ≥ 5000 | 20 | 37 | – | 180 | >140 | – | > 25000
34 | C=C(C)c1cccc(C(C)(C)NC(=O)Nc2ccc(Br)cc2)c1 | ≥ 5000 | 10 | 20 | – | 200 | >120 | – | > 25000
35 | C=C(C)c1cccc(C(C)(C)NC(=O)Nc2cccc(Cl)c2)c1 | ≥ 5000 | 70 | 330 | – | 380 | 1 | – | 402
36 | C=C(C)c1cccc(C(C)(C)NC(=O)Nc2ccccc2Cl)c1 | ≥ 5000 | > 5000 | – | – | – | – | – | –
37 | C=C(C)c1cccc(C(C)(C)NC(=O)Nc2ccc(C(C)(C)C)cc2)c1 | ≥ 5000 | > 5000 | – | – | 7200 | 3 | – | 20000
38 | C=C(C)c1cccc(C(C)(C)NC(=O)Nc2ccc(Cl)c(Cl)c2)c1 | ≥ 5000 | 6 | 50 | – | 220 | 20 | – | 4000
39 | C=C(C)c1cccc(C(C)(C)NC(=O)Nc2ccc(Cl)c(C(F)(F)F)c2)c1 | ≥ 5000 | 4 | 20 | – | – | – | – | –
40 | C=C(C)c1cccc(C(C)(C)NC(=O)Nc2ccc(Cl)c(OC)c2)c1 | ≥ 5000 | 1.3 | 5 | – | 18 | 127 | – | 2300
41 | C=C(C)c1cccc(C(C)(C)NC(=O)Nc2ccc(Cl)c(C(N)=O)c2)c1 | ≥ 5000 | 2.3 | 3 | 0.417 | 230 | 65 | > 2 | 15000
42 | C=C(C)c1cccc(C(C)(C)NC(=O)Nc2ccc(Cl)c(C(=O)NC)c2)c1 | ≥ 5000 | 7 | 14 | – | 180 | 100 | – | 19000
43 | C=C(C)c1cccc(C(C)(C)NC(=O)Nc2ccc(Cl)c(C(=O)N(C)C)c2)c1 | ≥ 5000 | 8 | 11.7 | – | 90 | 100 | – | 9000
44 | C=C(C)c1cccc(C(C)(C)NC(=O)Nc2ccc3c(c2)OCCO3)c1 | ≥ 5000 | 7.2 | 110 | – | 200 | 50 | – | 8000
45 | C=C(C)c1cccc(C(C)(C)NC(=O)Nc2ccc3ccccc3c2)c1 | ≥ 5000 | 2.1 | 40 | – | 200 | >120 | – | > 25000
